Assay results as given in PubChem BioAssay.
Unmarked numbers belong to inactive results. Records with an inconclusive call do not appear. The source made the active and inactive calls.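 Rule for the calls, unless noted: active = RAM network inhibition above 8.4% in each of two replicates, 3 SD over the compound average; inconclusive = above 8.4% inhibition in only one replicate; inactive = 8.4% inhibition or less in each replicate.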

Tests used:
[1] = OD615 S. cerevisiae growth inhibition, permissive medium, pilot counter-assay, permissive growth control for S. cerevisiae lifespan shortening project (AID 705;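 active = growth inhibition above 25% in both replicates, a cutoff set 3 SD above the mean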); conditions: OD615, 24 h, at 10 µM, active compounds read high
Procedure, shortened: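 System: Engineered DeaD yeast | Buffer or medium: SC raffinose/galactose permissive medium | Incubation: Cells pre-grown 4 h, then 24 h compound exposure, 30 °C humidified | Measured by: Absorbance (optical density) at 615 nm | Read-out: Reduction in yeast growth (OD615)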

[2] = Restrictive medium S. cerevisiae growth inhibition, OD615, pilot screen of yeast lifespan reduction project, restrictive growth control (AID 706;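 active = growth inhibition above a set limit, 3 SD over mean compound inhibition, in both replicates, cut at about 43% in these data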;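 note: modified DeaD lifespan yeast strain shifted to restrictive glucose medium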); conditions: OD615, 48 h, at 10 µM, active compounds read high
Procedure, shortened: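 Material: modified S. cerevisiae; Medium: glucose-based CSMM-D restrictive medium; Compound dosing: one concentration, 10 µM final, 0.25% DMSO; Incubation: 48 h compound exposure at 30 °C; Measured by: OD615.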

[3] = viability gain of MRP-1-high H69AR cells under doxorubicin, pilot screen, MRP-1 activator project, CellTiter-Glo, duplicate (AID 807;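 active = viability increase at or above a cutoff of the median across tested compounds plus 3 SD, cut at about 8.5% in these data, passing the limit was not always enough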;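 note: compound pretreatment 18-22 h then 72 h combined with doxorubicin; 0% = doxorubicin alone and 100% = vehicle without doxorubicin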); conditions: H69AR viability with doxorubicin, CellTiter-Glo luminescence; at 10 µM; active compounds read high
[4] = growth suppression of beta-catenin knockout HCT116, pilot screen, human colon tumor cells (AID 823;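 active = cell viability at or below a set limit in both duplicate runs, the limit being the all-compound median minus 4 SD, cut at about 23% in these data, passing the limit was not always enough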;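 note: 0% = wells killed by 20 µM Hyamine and 100% = untreated DMSO cell wells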); conditions: CellTiter-Glo, 60 h, at 10 µM, active compounds read low
[5] = growth suppression of PTEN-deleted HCT116, pilot screen, cell-based, HCT116 clonal line, CellTiter-Glo (AID 824;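 active = viability at or below 27.92% in each of two runs, the all-compound median minus 4 SD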;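 note: 0% = 20 µM Hyamine control and 100% = vehicle cell control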); conditions: 60 h, at 10 µM, active compounds read low
[6] = inhibitors of the yeast RAM network, pilot screen, dse1pr::URA3 reporter, 5-FOA selection (AID 869;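 active = inhibition over a set limit, the all-compound mean plus 3 SD, in both replicate runs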;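 note: 0% = DMSO wells with no growth and 100% = 10 µM 1-NA-PP1 with full growth; RAM network block rescues cells from 5-FOA so hits raise OD615 growth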); conditions: S. cerevisiae dse1pr::URA3 5-FOA growth, OD615, 2 d; at 10 µM; active compounds read high; strain carries analog-sensitive mutant Cbk1 kinase
[7] = RAM signaling pathway blockade in yeast – S. cerevisiae, Pdr1DBD-CYC8 efflux-inhibited sensitized strain, primary screen (AID 1298);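 note: 0% = DMSO untreated cells without growth and 100% = 10 µM 1-NA-PP1 full growth; higher means more yeast growth rescued from 5-FOA killing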; conditions: S. cerevisiae cbk1-as DSE1-URA3 strain, 5-FOA growth OD615, 2 d; at 50 µM; active compounds read high

SMILES: O=C(c1cc2ccccn2n1)N1CCN(c2ccccn2)CC1
- growth inhibition [1]: -2.62%
- growth inhibition [2]: 7.25%
- viability increase [3]: 2.16%
- viability [4]: 103%
- viability [5]: 106%
- inhibition [6]: 0.94%
- RAM network inhibition [7]: 4.4%

SMILES: Cc1ccc(C(=O)CSC2=NC(N)=C(C#N)C3(CCCCC3)C2C(N)=O)cc1 (stereo not drawn)
- growth inhibition [1]: 17.7%
- growth inhibition [2]: 51% (active)
- viability increase [3]: -4.6%
- viability [4]: 89.6%
- viability [5]: 97.6%
- inhibition [6]: 0.27%
- RAM network inhibition [7]: 9.3%

SMILES: CCc1nc2oc(C(=O)c3ccccc3)c(N)c2c2c1COC(C)(C)C2
- growth inhibition [1]: -10.5%
- growth inhibition [2]: -9.15%
- viability increase [3]: -4.48%
- viability [4]: 81.6%
- viability [5]: 80.1%
- inhibition [6]: 0.79%
- RAM network inhibition [7]: 0.85%

SMILES: CC1=C(C(N)=O)C(c2ccccc2)n2nc(-c3cccs3)nc2N1 (stereo not drawn)
- growth inhibition [1]: -9.84%
- growth inhibition [2]: 2.11%
- viability increase [3]: -3.8%
- viability [4]: 101%
- viability [5]: 93.8%
- inhibition [6]: 2.46%
- RAM network inhibition [7]: 3.65%

SMILES: Cc1ccc(SCC(=O)NCC(C)C)cc1
- growth inhibition [1]: -0.86%
- growth inhibition [2]: 6.93%
- viability increase [3]: 0.66%
- viability [4]: 97.1%
- viability [5]: 102%
- inhibition [6]: 0.42%
- RAM network inhibition [7]: 0.68%

SMILES: Cc1ccc(-n2ncc3c(NCc4ccco4)ncnc32)c(C)c1
- growth inhibition [1]: -3.74%
- growth inhibition [2]: -9.7%
- viability increase [3]: -4.75%
- viability [4]: 97.3%
- viability [5]: 90.4%
- inhibition [6]: -0.12%
- RAM network inhibition [7]: -0.57%

SMILES: O=C1C(=O)N(CCO)C(c2ccccc2)/C1=C(\O)c1ccccc1 (stereo not drawn)
- growth inhibition [1]: -18.6%
- growth inhibition [2]: -8.67%
- viability increase [3]: 0.49%
- viability [4]: 99.7%
- viability [5]: 101%
- inhibition [6]: 1.29%
- RAM network inhibition [7]: 0.42%

SMILES: CCN(CC)c1ccc(NC(=O)CSc2nc(C)cc(=O)[nH]2)cc1
- growth inhibition [1]: -5.01%
- growth inhibition [2]: 1.71%
- viability increase [3]: -0.69%
- viability [4]: 95.7%
- viability [5]: 95.4%
- inhibition [6]: 0.125%
- RAM network inhibition [7]: 5.74%

SMILES: COc1ccc2c(c1)CCc1c(C(=O)NCc3ccc(F)cc3)noc1-2
- growth inhibition [1]: -8.49%
- growth inhibition [2]: -0.25%
- viability increase [3]: 1.03%
- viability [4]: 100%
- viability [5]: 103%
- inhibition [6]: 1.86%
- RAM network inhibition [7]: 4.87%

SMILES: COc1ccc(NC(=O)CN2CC(c3ccccc3)CC2=O)cc1OC (stereo not drawn)
- growth inhibition [1]: -17.9%
- growth inhibition [2]: -15.6%
- viability increase [3]: -1.08%
- viability [4]: 104%
- viability [5]: 95.1%
- inhibition [6]: 0.27%
- RAM network inhibition [7]: 2.86%

SMILES: CCOC(=O)c1cccc(NC(=O)Cn2cc3c(n2)CCC(C)C3)c1 (stereo not drawn)
- growth inhibition [1]: 4.72%
- growth inhibition [2]: 17.6%
- viability increase [3]: -0.48%
- viability [4]: 101%
- viability [5]: 92.3%
- inhibition [6]: 1.12%
- RAM network inhibition [7]: 0.81%

SMILES: N#CC1=C(O)CCCn2c1nc1ccccc1c2=O
- growth inhibition [1]: -3.3%
- growth inhibition [2]: -18%
- viability increase [3]: -0.39%
- viability [4]: 97%
- viability [5]: 97%
- inhibition [6]: 2.41%
- RAM network inhibition [7]: 0.01%

SMILES: CC(=O)NC(CCS(C)(=O)=O)C(=O)Nc1ccc2c(c1)OCO2 (stereo not drawn)
- growth inhibition [1]: -0.69%
- growth inhibition [2]: -1.89%
- viability increase [3]: -0.58%
- viability [4]: 109%
- viability [5]: 95.5%
- inhibition [6]: 0.175%
- RAM network inhibition [7]: 2.15%

SMILES: CC(=NCCc1ccccc1)C1=C(O)COC1=O
- growth inhibition [1]: 4.12%
- growth inhibition [2]: -6.99%
- viability increase [3]: -2.71%
- viability [4]: 98.2%
- viability [5]: 99.9%
- inhibition [6]: 0.87%
- RAM network inhibition [7]: 2.27%

SMILES: CCCc1cc(C(=O)NC2CCCC2)no1
- growth inhibition [1]: -11.7%
- growth inhibition [2]: -2.35%
- viability increase [3]: 0.7%
- viability [4]: 103%
- viability [5]: 98.1%
- inhibition [6]: 0.365%
- RAM network inhibition [7]: 3.3%

SMILES: CC1(C)CC(=O)C(C=NCc2cccnc2)=C(O)C1
- growth inhibition [1]: -10.7%
- growth inhibition [2]: -17.6%
- viability increase [3]: 0.64%
- viability [4]: 92.8%
- viability [5]: 98.8%
- inhibition [6]: 0.7%
- RAM network inhibition [7]: 4.76%

SMILES: COC(=O)C1=COC(C)C2CN3CCc4c([nH]c5ccccc45)C3CC12 (stereo not drawn)
- growth inhibition [1]: -14.5%
- growth inhibition [2]: 1.04%
- viability increase [3]: -4.71%
- viability [4]: 77.4%
- viability [5]: 86%
- inhibition [6]: 1.6%
- RAM network inhibition [7]: 7.8%

SMILES: CCCc1cc(C(=O)Nc2sc(C)c(CC)c2C#N)no1
- growth inhibition [1]: -6.42%
- growth inhibition [2]: -11.2%
- viability increase [3]: 2.26%
- viability [4]: 102%
- viability [5]: 101%
- inhibition [6]: 1.42%
- RAM network inhibition [7]: 0.53%

SMILES: COCC(=O)Nc1cc(C)c2c(=O)oc3ccccc3c2n1
- growth inhibition [1]: 1.37%
- growth inhibition [2]: 5.79%
- viability increase [3]: -1.64%
- viability [4]: 96%
- viability [5]: 94%
- inhibition [6]: -0.92%
- RAM network inhibition [7]: 2.67%

SMILES: COc1ccc(NC(=O)Nc2ccc(OCC(=O)N3CCOCC3)cc2)cc1OC
- growth inhibition [1]: -13%
- growth inhibition [2]: -1.38%
- viability increase [3]: -2.34%
- viability [4]: 88.4%
- viability [5]: 90.5%
- inhibition [6]: 0.595%
- RAM network inhibition [7]: 0.11%

SMILES: Cn1c2ccc(Cl)cc2c2nc3ccccc3nc21
- growth inhibition [1]: -12.8%
- growth inhibition [2]: -4%
- viability increase [3]: -5.07%
- viability [4]: 74.7%
- viability [5]: 76.6%
- inhibition [6]: 7.62% (active)
- RAM network inhibition [7]: 12.6%

SMILES: O=S(=O)(Nc1ccc2nc(C(F)(F)F)[nH]c2c1)c1ccccc1
- growth inhibition [1]: -1.94%
- growth inhibition [2]: -0.635%
- viability increase [3]: 0.27%
- viability [4]: 85.5%
- viability [5]: 82%
- inhibition [6]: 0.97%
- RAM network inhibition [7]: 1.68%

SMILES: O=C(CCCC(=O)NCC1CCCO1)NCC1CCCO1 (stereo not drawn)
- growth inhibition [1]: -1.28%
- growth inhibition [2]: 7.34%
- viability increase [3]: -1.38%
- viability [4]: 101%
- viability [5]: 101%
- inhibition [6]: 0.185%
- RAM network inhibition [7]: 1.12%

SMILES: Cc1ccc2c(c1)NCC(C(=O)NCc1ccccc1)O2 (stereo not drawn)
- growth inhibition [1]: -10.4%
- growth inhibition [2]: 2.51%
- viability increase [3]: 0.49%
- viability [4]: 103%
- viability [5]: 88.6%
- inhibition [6]: 1.46%
- RAM network inhibition [7]: 0.25%
